From PMC7931646 (The Journal of Experimental Medicine, 2021)

Experiments:
dopamine D1 = dopamine D1 (Homo sapiens, UniProt P21728); assay: CEREP off-target radioligand binding panel; settings: read-out: inhibition of ligand binding
Procedure, shortened: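 CEREP secondary-pharmacology panel of 55 receptors, transporters and ion channels. Test compound at 10 µM was assessed for inhibition of binding of a radiolabelled reference ligand specific to each target. Result is percent inhibition of ligand binding.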

[1] = Plasma protein binding, equilibrium dialysis; type: in vitro ADME; settings: mouse
Procedure, shortened: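 Equilibrium dialysis of test compound in human, rat or mouse plasma against buffer across a semipermeable membrane. Compound concentrations in both compartments were measured by LC/MS, and percent bound was derived from them.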

[2] = GLP in vitro micronucleus evaluation; type: cell-based; settings: data not shown
[3] = Liver microsomal stability, rat; type: in vitro ADME; settings: liver microsomes
Procedure, shortened: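 Test compound at 1 µM was incubated for 30 min with liver microsomes at 1 mg/ml (human, rat or mouse). Result is percent of parent compound remaining.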

Sequence of dopamine D1 (P21728 whole entry): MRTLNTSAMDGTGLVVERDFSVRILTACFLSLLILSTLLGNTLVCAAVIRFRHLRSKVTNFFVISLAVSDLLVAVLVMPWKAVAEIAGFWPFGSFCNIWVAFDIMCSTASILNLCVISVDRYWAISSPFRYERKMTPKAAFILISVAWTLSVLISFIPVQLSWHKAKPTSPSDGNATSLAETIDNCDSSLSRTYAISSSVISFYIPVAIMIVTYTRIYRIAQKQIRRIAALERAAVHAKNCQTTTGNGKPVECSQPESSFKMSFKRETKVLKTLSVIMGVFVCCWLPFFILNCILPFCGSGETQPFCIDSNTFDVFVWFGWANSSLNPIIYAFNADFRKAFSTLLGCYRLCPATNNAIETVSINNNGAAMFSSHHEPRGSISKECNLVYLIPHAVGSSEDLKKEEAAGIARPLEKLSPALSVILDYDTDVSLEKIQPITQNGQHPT

In the case of COc1nc(-c2cc(C)c(N[C@@H](C)c3cc(F)cc(F)c3)nn2)ccc1-n1cnc(C)c1 [Compound 2, (S)-N-(1-(3,5-difluorophenyl)ethyl)-6-(6-methoxy-5-(4-methyl-1H-imidazol-1-yl)pyridin-2-yl)-4-methylpyridazin-3-amine], the inhibition at 10 µM (dopamine D1) is reported as > 50%, the “% PPB M” value [1] is reported as 99.9% and the “GLP in vitro micronucleus evaluation” value [2] is reported as “negative”. It also gave a remaining at 0.5 h, 1 µM [3] of 76%.
